Measurements of several laboratories.
Target: Activin receptor type-2B (ACVR2B, Homo sapiens, UniProt Q13705)

SMILES | effect on | method | tested at | remaining binding
CN(C)c1nccc(-c2cnc3ncccn23)n1 | binding | – | 1 µM | 100%
O=C(Nc1cccnn1)N1CC(C/C=C/c2cncc(Oc3ccc(C(F)(F)F)cn3)n2)C1 | cell-free assay | competition with immobilised ligand | 1 µM | 98%
O=C(c1ccc(Nc2ncc(Cl)c(-c3ccc(Cl)s3)n2)cc1)N1CCC(N2CCCC2)CC1 | binding | competition with immobilised ligand | 1 µM | 77%
FC(F)(F)Oc1cccc(-c2cnc3ccc(-c4ccncc4)nn23)c1 | cell-free assay | competition with immobilised ligand | 5 µM | 46%
c1cnn2ncc(-c3ccnc(N4CCC45COC5)n3)c2c1 | binding | – | 1 µM | 90%
O=C(NCCCN1CCOCC1)c1ccc(Nc2ncc(Cl)c(-c3ccc(Cl)s3)n2)cc1 | binding | competition with immobilised ligand | 1 µM | 81%
CN(C)c1nccc(-c2cnn3ncccc23)n1 | binding | competition with immobilised ligand | 1 µM | 85%
Cc1nc(C2CCN(C(=O)c3ccc(OC(F)(F)F)cc3N)CC2)c2ncc(N3CCN(C)CC3)cc2n1 | cell-free assay | competition with immobilised ligand | 1 µM | 100%
CCN1CCN(Cc2ccc(C(=O)Nc3ccc(C)c(Oc4ccc5c(c4)CC(=O)N5)c3)cc2C(F)(F)F)CC1 | binding | competition with immobilised ligand | 1 µM | 100%
CN(C)C(=O)Cn1cc(-c2nc(C3(c4ccc(-c5cnc(N)nc5)cc4)CC3)no2)cn1 | binding | competition with immobilised ligand | 1 µM | 96%
O=C(NCCCN1CCOCC1)c1ccc(Nc2nccc(-c3cc4ccccc4s3)n2)cc1 | binding | competition with immobilised ligand | 1 µM | 89%
O=C(NCC1CCOCC1)c1n[nH]cc1NC(=O)c1c(F)cccc1F | binding | competition with immobilised ligand | 1 µM | 98%
O=c1nc(-c2ccccn2)sc2ccccc12 | binding | competition with immobilised ligand | 1 µM | 100%
F[C@@H]1CCN(c2nccc(-c3cnn4ncccc34)n2)C1 | binding | – | 1 µM | 100%
COc1cnc(Nc2cccc(S(N)(=O)=O)c2)nc1N1CCN(c2ccccc2)CC1 | binding | competition with immobilised ligand | 1 µM | 100%
COc1ncc2cc3ccccc3nc2c1C#N | binding | competition with immobilised ligand | 5 µM | 90%
Cc1c[nH]c2nccc(Oc3c(F)cc(Nc4cc(Cl)nc(N)n4)cc3F)c12 | cell-free assay | competition with immobilised ligand | 0.1 µM | 100%
COc1ccnn2ncc(-c3ccnc(N(C)C)n3)c12 | binding | – | 1 µM | 100%
COc1cc(-c2cn(C3CCc4ccccc4N(CC(F)(F)F)C3=O)nn2)ccc1-n1ccc(C)n1 (centres unmarked) | binding | competition with immobilised ligand | 1 µM | 100%
N[C@@H]1CCN(c2nccc(-c3cnn4ncccc34)n2)C1 | binding | – | 1 µM | 100%
